Values after ≈ are worked out from the molar mass of the structure shown. Active and inactive are the calls of the source. No cut-off for these calls is given here.
Assays:
Klebsiella pneumoniae = test: Antibacterial activity against Klebsiella pneumoniae BAA 1705 assessed as bacterial growth inhibition incubated for 16 to 18 hrs by CLSI based antibiotic susceptibility testing method; type: functional, organism-based; conditions: time 16-18 hrs
Outline: (§1)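 Broth microdilution in cation-adjusted Mueller-Hinton broth. Compounds were tested at […], with levofloxacin as reference and medium-only controls. Plates were incubated at 37 °C for 16-18 h. MIC was the lowest concentration with no visible growth; three independent determinations, each in duplicate.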

Mycobacteroides chelonae = test: Antimycobacterial activity against Mycobacteroides chelonae ATCC 35752 assessed as bacterial growth inhibition incubated for 72 hrs by resazurin dye based broth microdilution method; type: functional, organism-based
Outline: (§2)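 Broth microdilution in Middlebrook 7H9 with 10% ADC-Tween-80 (0.2% glycerol, 0.05% Tween-80), inoculum ~10⁶ cfu/mL. Compounds came from 10 mg/mL DMSO stocks and were tested as two-fold serial dilutions at 37 °C, 7 days for M. tuberculosis H37Rv and 72 h for NTM. Growth was read visually with PrestoBlue resazurin dye; MIC was the lowest concentration preventing growth. Triplicate determinations, each in duplicate.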

Staphylococcus aureus [1] = test: Antibacterial activity against methicillin/ceftriaxone/meropenem-resistant Staphylococcus aureus NRS10192 clinical isolate assessed as bacterial growth inhibition incubated for 16 to 18 hrs by CLSI based antibiotic susceptibility testing method; type: functional; conditions: time 16-18 hrs; outline: as §1
Staphylococcus aureus [2] = test: Antibacterial activity against methicillin/ceftriaxone/meropenem-resistant Staphylococcus aureus NRS10129 clinical isolate assessed as bacterial growth inhibition incubated for 16 to 18 hrs by CLSI based antibiotic susceptibility testing method; type: functional; conditions: time 16-18 hrs; outline: as §1
Staphylococcus aureus [3] = test: Bactericidal activity against Staphylococcus aureus ATCC 29213 assessed as reduction in remnant bacterial cells measured for 24 hrs by time-kill assay; type: functional, organism-based
Outline: (§3)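 Time-kill assay: S. aureus ATCC 29213 at ~10⁶ cfu/mL in MHB, exposed to 1X and 10X MIC at 37 °C, in triplicate. Samples taken at 0, 1, 6 and 24 h were serially diluted in PBS and plated on TSA for 18-20 h at 37 °C. Surviving cfu/mL were counted against untreated controls.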

Staphylococcus aureus [4] = test: Antibacterial activity against methicillin/ceftriaxone/meropenem-resistant Staphylococcus aureus NRS10193 clinical isolate assessed as bacterial growth inhibition incubated for 16 to 18 hrs by CLSI based antibiotic susceptibility testing method; type: functional; conditions: time 16-18 hrs; outline: as §1
Acinetobacter baumannii = test: Antibacterial activity against Acinetobacter baumannii BAA 1605 assessed as bacterial growth inhibition incubated for 16 to 18 hrs by CLSI based antibiotic susceptibility testing method; type: functional, organism-based; conditions: time 16-18 hrs; outline: as §1
Staphylococcus aureus [5] = test: Antibacterial activity against methicillin/ceftriaxone/meropenem/gentamycin/linezolid-resistant Staphylococcus aureus NRS10119 clinical isolate assessed as bacterial growth inhibition incubated for 16 to 18 hrs by CLSI based antibiotic susceptibility testing method; type: functional; conditions: time 16-18 hrs; outline: as §1
Staphylococcus aureus [6] = test: Antibacterial activity against methicillin/ceftriaxone/meropenem-resistant Staphylococcus aureus NRS10198 clinical isolate assessed as bacterial growth inhibition incubated for 16 to 18 hrs by CLSI based antibiotic susceptibility testing method; type: functional; conditions: time 16-18 hrs; outline: as §1
[7] = tested on: Mycobacteroides abscessus; test: Antimycobacterial activity against Mycobacterium abscessus ATCC 19977 assessed as bacterial growth inhibition incubated for 72 hrs by resazurin dye based broth microdilution method; type: functional, organism-based; outline: as §2
Staphylococcus aureus [8] = test: Antibacterial activity against methicillin/ceftriaxone/meropenem/vancomycin/teicoplanin-resistant Staphylococcus aureus VRS4 clinical isolate assessed as bacterial growth inhibition incubated for 16 to 18 hrs by CLSI based antibiotic susceptibility testing method; type: functional; conditions: time 16-18 hrs; outline: as §1
Staphylococcus aureus [9] = test: Antibacterial activity against methicillin-sensitive Staphylococcus aureus ATCC 29213 clinical isolate assessed as bacterial growth inhibition incubated for 16 to 18 hrs by CLSI based antibiotic susceptibility testing method; type: functional; conditions: time 16-18 hrs; outline: as §1
Staphylococcus aureus [10] = test: Antibacterial activity against Staphylococcus aureus ATCC 29213 assessed as bacterial growth inhibition incubated for 16 to 18 hrs by CLSI based antibiotic susceptibility testing method; type: functional; conditions: time 16-18 hrs; outline: as §1
[11] = Cytotoxicity against African green monkey Vero cells by MTT assay; type: toxicity, cell-based; conditions: chlorocebus sabaeus
Outline: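 Vero cells were seeded at ~10³ per well at 37 °C, 5% CO2. After 24 h, compounds were added at 5-100 mg/L for 72 h. […] was added for 4 h, formazan was dissolved in DMSO and read at 540 nm. CC50 was taken as the lowest concentration reducing viability by 50%; doxorubicin was the positive control; triplicate.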

Staphylococcus aureus [12] = test: Antibacterial activity against methicillin/ceftriaxone-resistant Staphylococcus aureus NRS10194 clinical isolate assessed as bacterial growth inhibition incubated for 16 to 18 hrs by CLSI based antibiotic susceptibility testing method; type: functional; conditions: time 16-18 hrs; outline: as §1
Staphylococcus aureus [13] = test: Antibacterial activity against methicillin/ceftriaxone/meropenem-resistant Staphylococcus aureus NRS10191 clinical isolate assessed as bacterial growth inhibition incubated for 16 to 18 hrs by CLSI based antibiotic susceptibility testing method; type: functional; conditions: time 16-18 hrs; outline: as §1
Staphylococcus aureus [14] = test: Antibacterial activity against methicillin/ceftriaxone/meropenem-resistant Staphylococcus aureus NRS10186 clinical isolate assessed as bacterial growth inhibition incubated for 16 to 18 hrs by CLSI based antibiotic susceptibility testing method; type: functional; conditions: time 16-18 hrs; outline: as §1
[15] = Selectivity index, ratio of CC50 for African green monkey Vero cells to MIC for Staphylococcus aureus ATCC 29213; type: toxicity, cell-based; conditions: read-out: Selectivity Index
[16] = tested on: Mycobacterium tuberculosis; test: Antimycobacterial activity against Mycobacterium tuberculosis H37Rv ATCC 27294 assessed as bacterial growth inhibition incubated for 7 days by resazurin dye based broth microdilution method; type: functional; conditions: H37Rv ATCC 27294, 168 h, time 7 day; outline: as §2
Staphylococcus aureus [17] = test: Antibacterial activity against methicillin/ceftriaxone/meropenem/gentamycin/linezolid-resistant Staphylococcus aureus NRS10100 clinical isolate assessed as bacterial growth inhibition incubated for 16 to 18 hrs by CLSI based antibiotic susceptibility testing method; type: functional; conditions: time 16-18 hrs; outline: as §1
Staphylococcus aureus [18] = test: Bactericidal activity against Staphylococcus aureus ATCC 29213 assessed as reduction in remnant bacterial cells at 10 times MIC measured for 24 hrs by time-kill assay; type: functional; outline: as §3
Escherichia coli = test: Antibacterial activity against Escherichia coli ATCC 25922 assessed as bacterial growth inhibition incubated for 16 to 18 hrs by CLSI based antibiotic susceptibility testing method; type: functional, organism-based; conditions: time 16-18 hrs; outline: as §1
Staphylococcus aureus [19] = test: Antibacterial activity against methicillin/ceftriaxone/meropenem/gentamycin/vancomycin/teicoplanin-resistant Staphylococcus aureus VRS1 clinical isolate assessed as bacterial growth inhibition incubated for 16 to 18 hrs by CLSI based antibiotic susceptibility testing method; type: functional; conditions: time 16-18 hrs; outline: as §1
Pseudomonas aeruginosa = test: Antibacterial activity against Pseudomonas aeruginosa ATCC 27853 assessed as bacterial growth inhibition incubated for 16 to 18 hrs by CLSI based antibiotic susceptibility testing method; type: functional, organism-based; conditions: time 16-18 hrs; outline: as §1
[20] = tested on: Mycolicibacterium fortuitum; test: Antimycobacterial activity against Mycobacterium fortuitum ATCC 6841 assessed as bacterial growth inhibition incubated for 72 hrs by resazurin dye based broth microdilution method; type: functional, organism-based; outline: as §2
Staphylococcus aureus [21] = test: Antibacterial activity against methicillin/ceftriaxone/meropenem/vancomycin/teicoplanin-resistant Staphylococcus aureus VRS12 clinical isolate assessed as bacterial growth inhibition incubated for 16 to 18 hrs by CLSI based antibiotic susceptibility testing method; type: functional; conditions: time 16-18 hrs; outline: as §1

| SMILES | growth inhibition (GI) (Klebsiella pneumoniae) | growth inhibition (GI) (Mycobacteroides chelonae) | MIC (Staphylococcus aureus [1]) [µg/mL] | MIC (Staphylococcus aureus [2]) [µg/mL] | Activity (Staphylococcus aureus [3]) | MIC (Staphylococcus aureus [4]) [µg/mL] | growth inhibition (GI) (Acinetobacter baumannii) | MIC (Staphylococcus aureus [5]) [µg/mL] | MIC (Staphylococcus aureus [6]) [µg/mL] | growth inhibition (GI) [7] | MIC (Staphylococcus aureus [8]) [µg/mL] | MIC (Staphylococcus aureus [9]) [µg/mL] | MIC (Staphylococcus aureus [10]) [µg/mL] | CC50 [11] [µg/mL] | MIC (Staphylococcus aureus [12]) [µg/mL] | MIC (Staphylococcus aureus [13]) [µg/mL] | MIC (Staphylococcus aureus [14]) [µg/mL] | selectivity ratio [15] | MIC [16] [µg/mL] | MIC (Staphylococcus aureus [17]) [µg/mL] | other results |
| --- | --- | --- | --- | --- | --- | --- | --- | --- | --- | --- | --- | --- | --- | --- | --- | --- | --- | --- | --- | --- | --- |
| O=C1c2cccc3cccc(c23)C(=O)N1CCN1CCN(C(=S)NC2CCCCC2)CC1 | inactive | inactive | 0.25 (≈ 0.555 µM) | 0.25 (≈ 0.555 µM) | Dose-Dependent Effect | 0.25 (≈ 0.555 µM) | inactive | 0.25 (≈ 0.555 µM) | 0.25 (≈ 0.555 µM) | inactive | 0.25 (≈ 0.555 µM) | 0.25 (≈ 0.555 µM) | 0.125 (≈ 0.277 µM) | > 20 | 0.25 (≈ 0.555 µM) | 0.25 (≈ 0.555 µM) | 0.25 (≈ 0.555 µM) | > 160 | 4 (≈ 8.88 µM) | 0.25 (≈ 0.555 µM) | Activity (Staphylococcus aureus [18]): ~5 log10CFU/ml; growth inhibition (GI) (Escherichia coli): inactive; MIC (Staphylococcus aureus [19]): 0.25 µg/mL (≈ 0.555 µM); growth inhibition (GI) (Pseudomonas aeruginosa): inactive; growth inhibition (GI) [20]: inactive; MIC (Staphylococcus aureus [21]): 0.5 µg/mL (≈ 1.11 µM) |
| O=C1c2cccc3cccc(c23)C(=O)N1CCN1CCN(C(=S)NC2CCCCCC2)CC1 | inactive | inactive | 0.5 (≈ 1.08 µM) | 0.5 (≈ 1.08 µM) | Dose-Dependent Effect | 1 (≈ 2.15 µM) | inactive | 1 (≈ 2.15 µM) | 1 (≈ 2.15 µM) | inactive | 0.5 (≈ 1.08 µM) | 0.5 (≈ 1.08 µM) | 0.25 (≈ 0.538 µM) | > 20 | 0.5 (≈ 1.08 µM) | 1 (≈ 2.15 µM) | 1 (≈ 2.15 µM) | > 80 | > 64 | 0.5 (≈ 1.08 µM) | Activity (Staphylococcus aureus [18]): ~5 log10CFU/ml; growth inhibition (GI) (Escherichia coli): inactive; MIC (Staphylococcus aureus [19]): 1 µg/mL (≈ 2.15 µM); growth inhibition (GI) (Pseudomonas aeruginosa): inactive; growth inhibition (GI) [20]: inactive; MIC (Staphylococcus aureus [21]): 1 µg/mL (≈ 2.15 µM) |
| O=C(CN1C(=O)c2cccc3cccc(c23)C1=O)N1CCC(NC(=S)NC2CCCC2)CC1 | inactive | inactive | 0.06 (≈ 0.129 µM) | 0.06 (≈ 0.129 µM) | Dose-Dependent Effect | 0.06 (≈ 0.129 µM) | inactive | 0.06 (≈ 0.129 µM) | 0.06 (≈ 0.129 µM) | inactive | 0.06 (≈ 0.129 µM) | 0.06 (≈ 0.129 µM) | 0.031 (≈ 0.0667 µM) | > 100 | 0.06 (≈ 0.129 µM) | 0.06 (≈ 0.129 µM) | 0.06 (≈ 0.129 µM) | > 3200 | > 64 | 0.06 (≈ 0.129 µM) | Activity (Staphylococcus aureus [18]): ~5 log10CFU/ml; growth inhibition (GI) (Escherichia coli): inactive; MIC (Staphylococcus aureus [19]): 0.06 µg/mL (≈ 0.129 µM); growth inhibition (GI) (Pseudomonas aeruginosa): inactive; growth inhibition (GI) [20]: inactive; MIC (Staphylococcus aureus [21]): 0.06 µg/mL (≈ 0.129 µM) |

Reference: ChEMBL document CHEMBL5385966, “Synthesis and biological evaluation of new naphthalimide-thiourea derivatives as potent antimicrobial agents active against multidrug-resistant Staphylococcus aureus and Mycobacterium tuberculosis” (RSC Med Chem, 2024)
